The values that follow come from ChEMBL document CHEMBL2040725, “In vitro and in vivo biological evaluation of new 4,5-disubstituted 1,2,3-triazoles as cis-constrained analogs of combretastatin A4” (Eur J Med Chem, 2012).

Active and inactive are the calls of the source. The calls are words filed in the database; no cut-off is given here.

Data set [1] can be described thus: Inhibition of tubulin polymerization preincubated for 45 mins before GTP addition measured after 2 hrs by DAPI-based fluorescenct assay. The procedure, abridged:
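Tubulin (97% pure, 1 mg/ml final) in PME buffer (100 mM PIPES, MgSO₄, 2 mM EGTA) with 10 µM DAPI. Compounds from 30 µM in 3-fold decrements, triplicate wells, colchicine as full-inhibition control. 45 min preincubation at room temperature, then 1 mM GTP added and held 2 h at 37 °C. Fluorescence read at ex 360/em 450 nm. Percent inhibition taken relative to colchicine; IC50 = 50% inhibition.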

Data set [2] concerns B16. The data set is described as follows: Cytotoxicity against mouse B16 cells assessed as cell viability after 48 hrs by MTT assay. It is filed as functional, cell-based. The settings on record: B16, 48 h. The procedure, abridged: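 Murine B16 melanoma cells in DMEM with 10% FBS, 2 mM L-glutamine and antibiotics, 37 °C, 5% CO₂. Incubated 48 h, then MTT read at 562 nm with background subtraction. IC50 from concentration-response curves.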
On the technique in general: Tetrazolium assays rely on reduction of a dye to a coloured formazan, in cell work by metabolically active cells.

Data set [3] in a line: Antivascular activity against human EAhy926 cells assessed as the minimum concentration required to elicit rounding up of cells after 2 hrs by microscopic analysis. It is filed as functional, EA.hy 926. Put shortly: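 EAhy 926 cells (HUVEC fused with A549) grown in DMEM with 10% FBS, 2 mM L-glutamine and antibiotics. Top concentration 100 µM, then two-fold serial dilutions. Wells photographed at 100× and 200×. Value = lowest concentration rounding up >15% of cells per field; 1% DMSO control.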

Data set [4] deals with Colon 26. The data set is described as follows: Antitumor activity against mouse Colon 26 cells allografted in BALB/cJRj mouse assessed as tumor growth delay time at 100 mg/kg, ip administered on days 3-7 and 10-14 post implantation relative to control. It is filed as functional. Particulars: route intraperitoneal. Put shortly:
(§1)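 Female BALB/cJRj mice (about 18 g), 5 per group. Colon 26 tumor fragments (30-60 mg) implanted s.c. bilaterally in the axilla on day 0. Dosing i.p. on days 3-7 and 10-14 in saline with 5% DMSO and 5% polysorbate 80, 0.2 ml. Tumors measured daily by caliper, volume = length × width² × 0.5. %T/C = median treated/control, taken when control tumors reached 1500 mm³. T-C growth delay also recorded.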

In data set [5] the test system is Colon 26. The data set is described as follows: Antitumor activity against mouse Colon 26 cells allografted in BALB/cJRj mouse assessed as reduction in tumor volume at 100 mg/kg, ip administered on days 3-7 and 10-14 post implantation relative to control. It is filed as functional. On the set-up: scale not given: the % may be the effect or the level left. The settings on record: route intraperitoneal. Put shortly: as §1

A short description of data set [6]: Toxicity in mouse ip dosed BALB/cJRj mouse allografted with mouse Colon 26 cells compound administered on days 3-7 and 10-14 post implantation relative to control. It counts as organism-based. Particulars: in vivo. The procedure, abridged: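 Female BALB/cJRj mice (~18 g) with bilateral subcutaneous axillary Colon 26 fragments (30-60 mg) implanted on day 0; 5 mice/group. Daily fresh doses in saline with 5% DMSO and 5% polysorbate 80, given ip on days 3-7 and 10-14; solvent-treated controls. Mice weighed daily and checked for clinical toxicity signs; tumours measured daily by caliper.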

Data set [7] deals with EA.hy 926. The data set is described as follows: Antivascular activity against human EAhy926 cells assessed as rounding up of cells at 1 uM after 2 hrs by microscopic analysis. It is filed as functional, cell-based.
The subject of data set [8] is Colon 26. The data set is described as follows: Antitumor activity against mouse Colon 26 cells allografted in BALB/cJRj mouse assessed as tumor growth delay time at 150 mg/kg, ip administered on days 3-7 and 10-14 post implantation relative to control. It counts as functional. Particulars: route intraperitoneal. The procedure, abridged: as §1
Data set [9] has as its system Colon 26. The data set is described as follows: Antitumor activity against mouse Colon 26 cells allografted in BALB/cJRj mouse assessed as reduction in tumor volume at 150 mg/kg, ip administered on days 3-7 and 10-14 post implantation relative to control. It is filed as functional. On the set-up: scale not given: the % may be the effect or the level left. Particulars: route intraperitoneal. Put shortly: as §1

For `COc1cc(-c2nn[nH]c2Cc2cc(OC)c(OC)c(OC)c2)ccc1O`, the IC50 (commonly the concentration that inhibits the measured activity by half) was greater than 30 µM in data set [1] and greater than 100 µM in data set [2]. In data set [3], the Activity is greater than 100 µM.

In the case of `COc1cc(/C=C(/Cc2cc(OC)c(OC)c(OC)c2)[N+](=O)[O-])cc(OC)c1O`, the 50% inhibitory concentration (IC50) was determined as 23.4 µM in data set [1] and 3.2 µM in data set [2]. In addition, the Activity in data set [3] worked out at 12.5 µM.

As to `COc1ccc(-c2nn[nH]c2Cc2cc(OC)c(OC)c(OC)c2)cc1O`, the values for the 50% inhibitory concentration (IC50) in [1] and in data set [2] were 1.2 µM and 1.6 µM, respectively. In addition, the Time in data set [4] came to 2.7 days. The Activity in [5] was determined as 60%; in data set [3], 0.13 µM. For the same compound, the MTD in data set [6] worked out at 100 mg/kg. Besides, the outcome in [7] was Active.

Consider `COc1cc(/C=C(/Cc2cc(OC)c(OC)c(OC)c2)[N+](=O)[O-])cc(OC)c1OC`, for which the IC50 in data set [1] is 22.4 µM; in data set [2] it was 3.3 µM. The Activity in data set [3] is 6.3 µM.

With `COc1ccc(/C=C\c2cc(OC)c(OC)c(OC)c2)cc1O` [COMBRETASTATIN A4], the IC50 in data set [1] stood at 0.3 µM; in data set [2], 0.003 µM. The Activity in data set [3] was 0.006 µM.

For the compound `COc1cc(Cc2[nH]nnc2-c2ccc(Cl)cc2Cl)cc(OC)c1OC`, the IC50 in [1] is greater than 30 µM; in data set [2], 41.7 µM. Further, the Activity in data set [3] was greater than 100 µM.

Regarding `COc1ccc(-c2nn[nH]c2Cc2cc(OC)c(OC)c(OC)c2)cc1N`, the half-inhibitory concentration (IC50) is 1.8 µM in [1] and 14.8 µM in data set [2]. In data set [3], the Activity was found to be 0.2 µM.

With `COc1ccc(/C=C(/Cc2cc(OC)c(OC)c(OC)c2)[N+](=O)[O-])cc1F`, the IC50 in data set [1] is 1.6 µM; in [2], 2.9 µM. For the same compound, the Activity in data set [3] was 0.8 µM.

For `COc1cc(C/C(=C/c2ccc3c(c2)OCO3)[N+](=O)[O-])cc(OC)c1OC`, the IC50 in data set [1] was 10.5 µM; in [2], 3 µM. For the same compound, the Activity in data set [3] is 0.4 µM.

With `COc1cc(/C=C(/Cc2cc(OC)c(OC)c(OC)c2)[N+](=O)[O-])ccc1O`, the figures for the half-inhibitory concentration (IC50) in data set [1] and in data set [2] were greater than 30 µM and 2.6 µM, respectively. The Activity in [3] amounted to 6.3 µM.

Turning to `COc1cc(-c2nn[nH]c2Cc2c[nH]c3ccccc23)cc(OC)c1OC`, the half-maximal inhibitory concentration (IC50) was greater than 30 µM in data set [1] and 10.7 µM in data set [2]. In addition, in data set [3], the Activity came out at 50 µM.

For the compound `COc1ccc(-c2nn[nH]c2Cc2cc(OC)c(OC)c(OC)c2)cc1F`, the half-maximal inhibitory concentration (IC50) came to 12 µM in data set [1] and 31 µM in data set [2]. The Activity in data set [3] is 2.5 µM.

As for `COc1cc(Cc2[nH]nnc2-c2ccc3c(c2)OCO3)cc(OC)c1OC`, the IC50 in data set [1] was greater than 30 µM; in data set [2] it was 38 µM. Besides, in data set [3], the Activity was 25 µM.

As for `COc1cc(C/C(=C/c2ccc(Cl)cc2Cl)[N+](=O)[O-])cc(OC)c1OC`, the half-maximal inhibitory concentration (IC50) in data set [1] came out at 21.9 µM; in data set [2], 2.6 µM. In addition, the Activity in data set [3] stood at 3.1 µM.

As for `COc1ccc(Cc2[nH]nnc2-c2cc(OC)c(OC)c(OC)c2)cc1O`, the half-inhibitory concentration (IC50) in data set [1] came out at 1.7 µM; in data set [2] it was 22.9 µM. Besides, in [3], the Activity was 0.6 µM.

As to `COc1ccc(/C=C(/Cc2cc(OC)c(OC)c(OC)c2)[N+](=O)[O-])cc1[N+](=O)[O-]`, the figures for the half-inhibitory concentration (IC50) in [1] and in data set [2] were 8.9 µM and 3.5 µM, respectively. Also, the Activity in data set [3] is 3 µM.

In the case of `COc1ccc(-c2nn[nH]c2Cc2cc(OC)c(OC)c(OC)c2)cc1[N+](=O)[O-]`, the IC50 in data set [1] is greater than 30 µM; in [2], 50.1 µM. Moreover, in data set [3], the Activity is 25 µM.

As for `COc1ccc(/C=C(/Cc2cc(OC)c(OC)c(OC)c2)[N+](=O)[O-])cc1O`, the IC50 came out at 0.9 µM in data set [1] and 4 µM in data set [2]. Besides, in data set [6], the MTD turned out to be 150 mg/kg. Further, the Time in data set [8] came out at 2 days. Moreover, the Activity in data set [9] came to 52%; in [3], 0.2 µM.

`COc1cc(C/C(=C/c2ccc(Cl)c(Cl)c2)[N+](=O)[O-])cc(OC)c1OC`: the IC50 in [1] was 15.5 µM; in [2] it was 4.6 µM. Besides, the Activity in data set [3] stood at 3.1 µM.

Turning to `COc1cc(/C=C(/Cc2c[nH]c3ccccc23)[N+](=O)[O-])cc(OC)c1OC`, the results for the 50% inhibitory concentration (IC50) in data set [1] and in data set [2] were 5.2 µM and 5.5 µM, respectively. Moreover, the Activity in data set [3] turned out to be 1.6 µM.

Consider `COc1ccc(C/C(=C/c2cc(OC)c(OC)c(OC)c2)[N+](=O)[O-])cc1O`, for which the concentration for half-maximal inhibition (IC50) in data set [1] was determined as 0.9 µM; in data set [2], 2.9 µM. In addition, the Activity in data set [3] came out at 0.6 µM.
